ChEMBL document CHEMBL3098012, “A novel tamoxifen derivative, ridaifen-F, is a nonpeptidic small-molecule proteasome inhibitor” (Eur J Med Chem, 2014)
The source made the active and inactive calls. The rule behind the calls is not given here. Peptide text beside a SMILES is read from it. * marks the point of attachment. Cbz = O=C(OCc1ccccc1)*

Key:
[1] = Cytotoxicity against ER-negative HEK293 cells after 48 hrs by MTT assay; format: cell-based; details: human
Summary of the method: (§1)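 HEK293 (DMEM) or HL-60 (IMDM) cells, each with 10% FBS plus penicillin/streptomycin, seeded 5×10^3 cells/well in duplicate. Exposed 48 h to compound at […]. MTT reduction read as 560/750 nm absorbance ratio after HCl/2-propanol extraction. CyT50 from inhibition curve; means of triplicate.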

[2] = test system: HL-60; test: Cytotoxicity against […] human HL60 cells after 48 hrs by MTT assay; format: functional; details: HL-60, 48 h; summary of the method: as §1
[3] = molecular target: T1, Proteasome Macropain subunit MB1 (Homo sapiens, UniProt P28074); test: Inhibition of chymotrypsin-like activity of human 20S proteasome beta 5 subunit assessed as hydrolysis of succinyl-LLVY-AMC fluorogenic substrate measured for 1 hr by fluorometric analysis
T1 sequence (P28074 whole entry): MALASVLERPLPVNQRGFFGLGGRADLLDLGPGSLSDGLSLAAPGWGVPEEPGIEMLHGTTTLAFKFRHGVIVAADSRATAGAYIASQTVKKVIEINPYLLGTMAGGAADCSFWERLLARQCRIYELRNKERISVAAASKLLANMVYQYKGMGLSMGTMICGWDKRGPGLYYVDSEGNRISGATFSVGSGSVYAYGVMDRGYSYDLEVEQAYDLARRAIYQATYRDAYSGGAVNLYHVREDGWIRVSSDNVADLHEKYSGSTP
Summary of the method: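 Purified human 20S proteasome (0.1 µg) incubated at 37 °C with 50 µM succinyl-LLVY-AMC (CT-L) or 20 µM Z-LLE-AMC (PGPH) and compound at 0.01–10 µM in 25 mM HEPES, 0.5 mM EDTA, 0.03% SDS. IC50 taken from inhibition curve; means of three experiments.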

[4] = test system: HeLa; test: Inhibition of proteasome in human HeLa cells assessed as accumulation of ubiquitinated proteins at 60 uM after 24 hrs by Western blotting analysis; format: cell-based
Summary of the method: (§2)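 HeLa cells, 4×10^5 cells/well, treated 24 h with compound; vehicle control 0.25% DMSO. Lysed in Tris–HCl/2% SDS/glycerol buffer with protease and phosphatase inhibitors; 30 µg protein run on SDS-PAGE, PVDF blot probed with anti-ubiquitin (1:200), actin as loading reference, HRP secondary, ECL detection.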

[5] = test system: HeLa; test: Induction of apoptosis in human HeLa cells assessed as PARP cleavage after 24 hrs by Western blotting analysis; format: functional, cell-based
Summary of the method: (§3)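 HeLa cells seeded 4×10^5 cells/well, incubated 24 h with varying compound concentrations; PARP cleavage detected in lysates by Western blotting.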

[6] = molecular target: T2, Proteasome component C5 (Homo sapiens) (UniProt P20618); test: Inhibition of biotin-labeled belactosin A binding to human 20S proteasome beta 1 subunit preincubated for 1 hr followed by biotin-labeled belactosin A treatment measured after 1 hr by Western blotting analysis
T2 sequence (whole entry): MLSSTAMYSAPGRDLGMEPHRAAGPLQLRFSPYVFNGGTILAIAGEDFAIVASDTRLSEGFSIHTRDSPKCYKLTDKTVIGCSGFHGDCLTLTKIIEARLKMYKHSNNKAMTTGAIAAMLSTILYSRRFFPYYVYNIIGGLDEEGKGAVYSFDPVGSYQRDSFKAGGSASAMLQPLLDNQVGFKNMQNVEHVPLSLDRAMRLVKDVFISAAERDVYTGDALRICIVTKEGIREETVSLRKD
Summary of the method: (§4)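 Purified human 20S proteasome preincubated 1 h at 37 °C with varying compound levels, then biotin-belactosin A added to 1 µM for a further 1 h. Proteins separated by SDS-PAGE, blotted to PVDF, milk-blocked; biotin-labelled subunits detected with streptavidin-HRP and ECL.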

[7] = molecular target: T3, Proteasome Macropain subunit MB1 (Homo sapiens) (UniProt P28074); test: Inhibition of biotin-labeled belactosin A binding to human 20S proteasome beta 5 subunit at 100 uM preincubated for 1 hr followed by biotin-labeled belactosin A treatment measured after 1 hr by Western blotting analysis; summary of the method: as §4
T3 sequence (whole entry): T1 sequence (P28074 whole entry)

[8] = molecular target: T2, Proteasome component C5 (Homo sapiens); test: Inhibition of biotin-labeled belactosin A binding to human 20S proteasome beta 1 subunit at 10 uM preincubated for 1 hr followed by biotin-labeled belactosin A treatment measured after 1 hr by Western blotting analysis; summary of the method: as §4
[9] = molecular target: T3, Proteasome Macropain subunit MB1 (Homo sapiens); test: Inhibition of biotin-labeled belactosin A binding to human 20S proteasome beta 5 subunit at 1 to 100 uM preincubated for 1 hr followed by biotin-labeled belactosin A treatment measured after 1 hr by Western blotting analysis; summary of the method: as §4
[10] = species on record: Homo sapiens; test: Inhibition of cathepsin (unknown origin) at >10 uM
[11] = species on record: Homo sapiens; test: Inhibition of calpain (unknown origin) at >10 uM
[12] = molecular target: T3, Proteasome Macropain subunit MB1 (Homo sapiens); test: Inhibition of chymotrypsin-like activity of human 20S proteasome beta 5 subunit assessed as hydrolysis of succinyl-LLVY-AMC fluorogenic substrate at 10 uM measured for 1 hr by fluorometric analysis relative to control; set-up: scale not given: the % may be the effect or the level left
[13] = molecular target: Proteasome Macropain subunit (Homo sapiens) (UniProt P49721); test: Inhibition of trypsin-like activity of human 20S proteasome beta 2 subunit assessed as hydrolysis of Boc-LRR-AMC fluorogenic substrate at 10 uM measured for 1 hr by fluorometric analysis relative to control; set-up: scale not given: the % may be the effect or the level left
Sequence of Proteasome Macropain subunit (Homo sapiens) (P49721 whole entry): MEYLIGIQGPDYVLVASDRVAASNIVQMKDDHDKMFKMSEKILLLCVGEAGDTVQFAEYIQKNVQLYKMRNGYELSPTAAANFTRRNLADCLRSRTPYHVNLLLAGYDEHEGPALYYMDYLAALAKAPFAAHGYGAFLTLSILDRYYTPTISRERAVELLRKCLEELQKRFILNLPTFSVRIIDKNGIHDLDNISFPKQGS

[14] = molecular target: T2, Proteasome component C5 (Homo sapiens); test: Inhibition of PGPH-like activity of human 20S proteasome beta 1 subunit assessed as hydrolysis of Z-LLE-AMC fluorogenic substrate at 10 uM measured for 1 hr by fluorometric analysis relative to control; set-up: scale not given: the % may be the effect or the level left
[15] = molecular target: T1, Proteasome Macropain subunit MB1; test: Noncompetitive inhibition of chymotrypsin-like activity of human 20S proteasome beta 5 subunit assessed as hydrolysis of succinyl-LLVY-AMC fluorogenic substrate Lineweaver-Burk plot analysis
[16] = molecular target: Proteasome Macropain subunit (Homo sapiens) (UniProt P49721); details: 10 to 20 uM
[17] = molecular target: T3, Proteasome Macropain subunit MB1 (Homo sapiens); details: 10 to 20 uM
[18] = test system: HeLa; test: Cell cycle arrest in human HeLa cells assessed as accumulation at sub G1 phase at 10 uM after 24 hrs by propidium iodide staining-based flow cytometric analysis (reference value: 2.2%); format: functional
[19] = molecular target: T2, Proteasome component C5 (Homo sapiens); details: 10 to 20 uM
[20] = test system: HeLa; test: Inhibition of proteasome in human HeLa cells assessed as accumulation of ubiquitinated proteins at 10 uM after 24 hrs by Western blotting analysis; format: cell-based; summary of the method: as §2
[21] = molecular target: Proteasome Macropain subunit (Homo sapiens) (UniProt P49721); test: Inhibition of biotin-labeled belactosin A binding to human 20S proteasome beta 2 subunit at 1 to 100 uM preincubated for 1 hr followed by biotin-labeled belactosin A treatment measured after 1 hr by Western blotting analysis
Summary of the method: (§5)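 Purified human 20S proteasomes preincubated with varying inhibitor concentrations 1 h at 37 °C, then biotin-belactosin A added at 1 μM for a further 1 h. Proteins separated by SDS-PAGE, blotted to PVDF, blocked with 5% skim milk; biotin-labeled subunits detected with streptavidin-HRP and ECL. MG132 used as control.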

[22] = molecular target: T2, Proteasome component C5 (Homo sapiens); test: Inhibition of biotin-labeled belactosin A binding to human 20S proteasome beta 1 subunit at 1 to 100 uM preincubated for 1 hr followed by biotin-labeled belactosin A treatment measured after 1 hr by Western blotting analysis; summary of the method: as §5
[23] = test system: HeLa; test: Induction of apoptosis in human HeLa cells assessed as PARP cleavage at 1 to 60 uM after 24 hrs by Western blotting analysis; format: functional, cell-based; summary of the method: as §3

Row | IC50 [3] | SMILES | CC50 at 48 h [1] | CC50 [2] | other results
1 | 1.04 µM | C=C(c1ccc(OCCN2CCCCCC2)cc1)c1ccc(OCCN2CCCCCC2)cc1 | 9.8 µM | 10.7 µM | 
2 | 0.67 µM | c1cc(OCCN2CCCCCC2)ccc1Cc1ccc(OCCN2CCCCCC2)cc1 | 10.9 µM | 14.5 µM | inhibition [4]: Active; Activity [5]: Dose-dependent effect; inhibition [6]: Dose-dependent effect; inhibition [7]: Active; inhibition [8]: Active; inhibition [9]: Active
3 | 1.94 µM | c1cc(C2(c3ccc(OCCN4CCCCCC4)cc3)CCCCC2)ccc1OCCN1CCCCCC1 | 17.5 µM | > 30 µM | 
4 | 1.57 µM | CCC(CC)=C(c1ccc(OCCN2CCCCCC2)cc1)c1ccc(OCCN2CCCCCC2)cc1 | 6.02 µM | 8.87 µM | 
5 | 1.66 µM | CC(O)(c1ccc(OCCN2CCCCCC2)cc1)c1ccc(OCCN2CCCCCC2)cc1 | 22.7 µM | 7.06 µM | 
6 | > 10 µM | CCC(=C(c1ccc(OCCCN2CCCC2)cc1)c1ccc(OCCCN2CCCC2)cc1)c1ccccc1 |  |  | inhibition [10]: inactive; inhibition [11]: inactive
7 | 6.56 µM | CCC(=C(c1ccc(OCCN2CCCC2)cc1)c1ccc(OCCN2CCCC2)cc1)c1ccccc1 |  |  | inhibition [10]: inactive; inhibition [11]: inactive
8 | 2.7 µM | c1cc(C(=C2CCCC2)c2ccc(OCCN3CCCCCC3)cc2)ccc1OCCN1CCCCCC1 | 26.2 µM | 20.1 µM | 
9 | > 10 µM | CCC(=C(c1ccc(OCCCN(C)C)cc1)c1ccc(OCCCN(C)C)cc1)c1ccccc1 |  |  | inhibition [10]: inactive; inhibition [11]: inactive
10 | > 10 µM | c1ccc(C(=C(c2ccc(OCCN3CCCCCC3)cc2)c2ccc(OCCN3CCCCCC3)cc2)C2CCCCC2)cc1 | > 30 µM | > 30 µM | 
11 | 1.66 µM | CC(C)=C(c1ccc(OCCN2CCCCCC2)cc1)c1ccc(OCCN2CCCCCC2)cc1 | 11.1 µM | 10.7 µM | 
12 | > 10 µM | CCCCC(CCCC)=C(c1ccc(OCCN2CCCCCC2)cc1)c1ccc(OCCN2CCCCCC2)cc1 | > 30 µM | 25.3 µM | 
13 |  | CC/C(=C(\c1ccccc1)c1ccc(OCCN(C)C)cc1)c1ccccc1 |  |  | Activity [12]: 145%; Activity [13]: 112%; Activity [14]: 85%
14 | 0.8 µM | CC(c1ccc(OCCN2CCCCCC2)cc1)c1ccc(OCCN2CCCCCC2)cc1 | 8.12 µM | 21.4 µM | 
15 | 1.46 µM | CCC=C(c1ccc(OCCN2CCCCCC2)cc1)c1ccc(OCCN2CCCCCC2)cc1 | 26.7 µM | 22.6 µM | 
16 | 7.19 µM | CCC(=C(c1ccc(OCCN2CCOCC2)cc1)c1ccc(OCCN2CCOCC2)cc1)c1ccccc1 |  |  | inhibition [10]: inactive; inhibition [11]: inactive

Row | IC50 [3] | SMILES | CC50 at 48 h [1] | CC50 [2] | other results
17 | > 10 µM | CCC(=C(c1ccc(OCCN(CC)CC)cc1)c1ccc(OCCN(CC)CC)cc1)c1ccccc1 |  |  | inhibition [10]: inactive; inhibition [11]: inactive
18 | 0.9 µM | CC(=C(c1ccc(OCCN2CCCCCC2)cc1)c1ccc(OCCN2CCCCCC2)cc1)c1ccccc1 | 18.9 µM | 6.87 µM | 
19 | 1.18 µM | c1ccc(C(=C(c2ccc(OCCN3CCCCCC3)cc2)c2ccc(OCCN3CCCCCC3)cc2)c2ccccc2)cc1 | 23.2 µM | > 30 µM | Ki [15]: 1.1 µM
20 |  | CC(C)C[C@@H](C=O)NC(=O)[C@H](CC(C)C)NC(=O)[C@H](CC(C)C)NC(=O)OCc1ccccc1 [MG-132] (Cbz-Leu-Leu-Leu-aldehyde) |  |  | inhibition [16]: Active; inhibition [17]: Active; Activity [18]: 5.6%; inhibition [19]: Active; inhibition [20]: Active
21 | > 10 µM | CCCCCC(CCCCC)=C(c1ccc(OCCN2CCCCCC2)cc1)c1ccc(OCCN2CCCCCC2)cc1 | 14.5 µM | > 30 µM | 
22 | > 10 µM | CCC(=C(c1ccc(OCCN2CCCCC2)cc1)c1ccc(OCCN2CCCCC2)cc1)c1ccccc1 |  |  | inhibition [10]: inactive; inhibition [11]: inactive
23 | 3.36 µM | CCC(=C(c1ccc(OCCN(C)C)cc1)c1ccc(OCCN(C)C)cc1)c1ccccc1 |  |  | inhibition [10]: inactive; inhibition [11]: inactive
24 | 0.75 µM | CC(C)(c1ccc(OCCN2CCCCCC2)cc1)c1ccc(OCCN2CCCCCC2)cc1 | 7.61 µM | 17.6 µM | 
25 | 1.37 µM | CCCC(=C(c1ccc(OCCN2CCCCCC2)cc1)c1ccc(OCCN2CCCCCC2)cc1)c1ccccc1 | 26.8 µM | 4.3 µM | 
26 | > 10 µM | c1ccc(Cc2ccc(OCCN3CCCCCC3)cc2)cc1 | 27 µM | > 30 µM | inhibition [21]: Active; inhibition [22]: Active; Activity [23]: inactive
27 | > 10 µM | CCCCCCC(CCCCCC)=C(c1ccc(OCCN2CCCCCC2)cc1)c1ccc(OCCN2CCCCCC2)cc1 | > 30 µM | > 30 µM | 
28 | 2.19 µM | c1cc(C(=C2CCCCC2)c2ccc(OCCN3CCCCCC3)cc2)ccc1OCCN1CCCCCC1 | 12.5 µM | 11.7 µM | 
29 | 0.58 µM | C(=C(c1ccc(OCCN2CCCCCC2)cc1)c1ccc(OCCN2CCCCCC2)cc1)c1ccccc1 | 6.06 µM | 9.73 µM | Ki [15]: 0.87 µM
30 | 3.38 µM | CCCC(CCC)=C(c1ccc(OCCN2CCCCCC2)cc1)c1ccc(OCCN2CCCCCC2)cc1 | > 30 µM | > 30 µM | 
31 | 1.65 µM | O=C(c1ccc(OCCN2CCCCCC2)cc1)c1ccc(OCCN2CCCCCC2)cc1 | 13.9 µM | > 30 µM | 
